{"source": "ChEMBL document CHEMBL5712905", "about": "“H3K27M induces defective chromatin spread of PRC2-mediated repressive H3K27me2/me3 and is essential for glioma tumorigenesis” (2019)", "key": {"BT-245 [1]": {"system": "BT-245", "assay": "Growth inhibition of human BT-245 cells expressing mutant K27M at 1.5 uM assessed as normalized cell index after 7 days by Alamar blue assay relative to control", "assay_type": "functional", "details": "time 7 day", "procedure,_shortened": "(§1)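 Tumor-derived cells were grown in NS-A proliferation medium with bFGF (10 ng/mL), rhEGF (20 ng/mL) and heparin on poly-L-ornithine/laminin coating. They were plated at 7000 cells/well and exposed to EZH2 inhibitor (0.5–10 uM) or DMSO vehicle for 7 days, with media changed every 3 days. Alamar blue was added on day 7 for 6 h and absorbance read at 570 and 600 nm. Percent difference versus untreated growth control was derived from an extinction-coefficient formula; values are the mean of three replicates ± SEM.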"}, "BT-245 [2]": {"system": "BT-245", "assay": "Growth inhibition of K27M knock-out human BT-245 cells at 1.5 uM assessed as normalized cell index after 7 days by Alamar blue assay relative to control", "assay_type": "functional", "details": "time 7 day", "procedure,_shortened": "as §1"}, "BT-245 [3]": {"system": "BT-245", "assay": "Growth inhibition of K27M knock-out human BT-245 cells at 3.5 uM assessed as normalized cell index after 7 days by Alamar blue assay relative to control", "assay_type": "functional", "details": "time 7 day", "procedure,_shortened": "as §1"}, "BT-245 [4]": {"system": "BT-245", "assay": "Growth inhibition of human BT-245 cells expressing mutant K27M at 3.5 uM assessed as normalized cell index after 7 days by Alamar blue assay relative to control", "assay_type": "functional", "details": "time 7 day", "procedure,_shortened": "as §1"}, "BT-245 [5]": {"system": "BT-245", "assay": "Growth inhibition of K27M knock-out human BT-245 cells at 2.5 uM assessed as normalized cell index after 7 days by Alamar blue assay relative to control", "assay_type": "functional", "details": "time 7 day", "procedure,_shortened": "as §1"}, "[6]": {"molecular_target": "Histone-lysine N-methyltransferase EZH2 (Homo sapiens) (UniProt Q15910)", "sequence (Q15910 whole entry, looked up)": "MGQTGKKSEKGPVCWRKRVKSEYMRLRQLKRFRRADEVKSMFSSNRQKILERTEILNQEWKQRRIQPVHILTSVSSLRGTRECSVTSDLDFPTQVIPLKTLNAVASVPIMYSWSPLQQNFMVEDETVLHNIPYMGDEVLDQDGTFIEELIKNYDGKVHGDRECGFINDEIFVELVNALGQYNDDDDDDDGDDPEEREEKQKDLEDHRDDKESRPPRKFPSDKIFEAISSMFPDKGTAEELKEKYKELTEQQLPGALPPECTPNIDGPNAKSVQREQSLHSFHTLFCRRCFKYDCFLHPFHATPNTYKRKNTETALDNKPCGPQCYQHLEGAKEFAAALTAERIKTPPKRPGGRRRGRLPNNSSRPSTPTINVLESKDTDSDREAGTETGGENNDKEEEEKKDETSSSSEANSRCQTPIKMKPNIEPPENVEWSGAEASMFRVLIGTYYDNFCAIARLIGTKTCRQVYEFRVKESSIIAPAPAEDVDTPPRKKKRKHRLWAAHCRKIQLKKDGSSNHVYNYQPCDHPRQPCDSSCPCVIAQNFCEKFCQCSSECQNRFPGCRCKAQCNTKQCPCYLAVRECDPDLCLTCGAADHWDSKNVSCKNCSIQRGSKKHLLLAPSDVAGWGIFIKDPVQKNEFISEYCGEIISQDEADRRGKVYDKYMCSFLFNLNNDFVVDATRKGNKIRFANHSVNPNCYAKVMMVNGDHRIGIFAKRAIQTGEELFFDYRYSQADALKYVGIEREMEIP", "assay": "Inhibition of EZH2 in human BT-245 cells expressing mutant K27M assessed as decrease in H3K27me2 deposition by western blot method", "assay_type": "cell-based"}, "[7]": {"molecular_target": "Histone-lysine N-methyltransferase EZH2 (Homo sapiens) (UniProt Q15910)", "assay": "Inhibition of EZH2 in human G477 cells assessed as decrease in H3K27me3 deposition by western blot method", "assay_type": "cell-based"}, "BT-245 [8]": {"system": "BT-245", "assay": "Growth inhibition of K27M knock-out human BT-245 cells at 4 uM assessed as normalized cell index after 7 days by Alamar blue assay relative to control", "assay_type": "functional", "details": "time 7 day", "procedure,_shortened": "as §1"}, "BT-245 [9]": {"system": "BT-245", "assay": "Growth inhibition of human BT-245 cells expressing mutant K27M at 2.5 uM assessed as normalized cell index after 7 days by Alamar blue assay relative to control", "assay_type": "functional", "details": "time 7 day", "procedure,_shortened": "as §1"}, "BT-245 [10]": {"system": "BT-245", "assay": "Growth inhibition of human BT-245 cells expressing mutant K27M at 10 uM assessed as normalized cell index after 7 days by Alamar blue assay relative to control", "assay_type": "functional", "details": "time 7 day", "procedure,_shortened": "as §1"}, "[11]": {"molecular_target": "Histone-lysine N-methyltransferase EZH2 (Homo sapiens) (UniProt Q15910)", "assay": "Inhibition of EZH2 in human BT-245 cells expressing mutant K27M assessed as decrease in H3K27me3 deposition by western blot method", "assay_type": "cell-based"}, "BT-245 [12]": {"system": "BT-245", "assay": "Growth inhibition of K27M knock-out human BT-245 cells at 5 uM assessed as normalized cell index after 7 days by Alamar blue assay relative to control", "assay_type": "functional", "details": "time 7 day", "procedure,_shortened": "as §1"}, "[13]": {"molecular_target": "Histone-lysine N-methyltransferase EZH2 (Homo sapiens) (UniProt Q15910)", "assay": "Inhibition of EZH2 in human G477 cells assessed as decrease in H3K27me2 deposition by western blot method", "assay_type": "cell-based"}, "BT-245 [14]": {"system": "BT-245", "assay": "Growth inhibition of human BT-245 cells expressing mutant K27M at 3 uM assessed as normalized cell index after 7 days by Alamar blue assay relative to control", "assay_type": "functional", "details": "time 7 day", "procedure,_shortened": "as §1"}, "BT-245 [15]": {"system": "BT-245", "assay": "Growth inhibition of human BT-245 cells expressing mutant K27M at 7 uM assessed as normalized cell index after 7 days by Alamar blue assay relative to control", "assay_type": "functional", "details": "time 7 day", "procedure,_shortened": "as §1"}, "BT-245 [16]": {"system": "BT-245", "assay": "Growth inhibition of human BT-245 cells expressing mutant K27M at 5 uM assessed as normalized cell index after 7 days by Alamar blue assay relative to control", "assay_type": "functional", "details": "time 7 day", "procedure,_shortened": "as §1"}, "BT-245 [17]": {"system": "BT-245", "assay": "Growth inhibition of K27M knock-out human BT-245 cells at 7 uM assessed as normalized cell index after 7 days by Alamar blue assay relative to control", "assay_type": "functional", "details": "time 7 day", "procedure,_shortened": "as §1"}, "BT-245 [18]": {"system": "BT-245", "assay": "Growth inhibition of K27M knock-out human BT-245 cells at 3 uM assessed as normalized cell index after 7 days by Alamar blue assay relative to control", "assay_type": "functional", "details": "time 7 day", "procedure,_shortened": "as §1"}, "BT-245 [19]": {"system": "BT-245", "assay": "Growth inhibition of human BT-245 cells expressing mutant K27M at 4 uM assessed as normalized cell index after 7 days by Alamar blue assay relative to control", "assay_type": "functional", "details": "time 7 day", "procedure,_shortened": "as §1"}, "BT-245 [20]": {"system": "BT-245", "assay": "Growth inhibition of K27M knock-out human BT-245 cells at 8 uM assessed as normalized cell index after 7 days by Alamar blue assay relative to control", "assay_type": "functional", "details": "time 7 day", "procedure,_shortened": "as §1"}, "BT-245 [21]": {"system": "BT-245", "assay": "Growth inhibition of K27M knock-out human BT-245 cells at 10 uM assessed as normalized cell index after 7 days by Alamar blue assay relative to control", "assay_type": "functional", "details": "time 7 day", "procedure,_shortened": "as §1"}, "BT-245 [22]": {"system": "BT-245", "assay": "Growth inhibition of human BT-245 cells expressing mutant K27M at 0.5 to 10 uM after 7 days by Alamar blue assay", "assay_type": "functional, cell-based", "details": "dose 0.5-10 µM, time 7.0 day", "procedure,_shortened": "as §1"}, "BT-245 [23]": {"system": "BT-245", "assay": "Growth inhibition of K27M knock-out human BT-245 cells at 0.5 to 10 uM after 7 days by Alamar blue assay", "assay_type": "functional, cell-based", "details": "dose 0.5-10 µM, time 7.0 day", "procedure,_shortened": "as §1"}}, "note": "The source made the active and inactive calls. The calls are words filed in the database; no cut-off is given here.", "data": [{"smiles": "CCCc1cc(C)[nH]c(=O)c1CNC(=O)c1cc(-c2ccc(N3CCN(C(C)C)CC3)nc2)cc2c1cnn2C(C)C", "values": [{"measurement": "Activity_index", "setting": "BT-245 [1]", "value": 93.5, "unit": "%"}, {"measurement": "Activity_index", "setting": "BT-245 [2]", "value": 107.71, "unit": "%"}, {"measurement": "Activity_index", "setting": "BT-245 [3]", "value": 97.97, "unit": "%"}, {"measurement": "Activity_index", "setting": "BT-245 [4]", "value": 92.89, "unit": "%"}, {"measurement": "Activity_index", "setting": "BT-245 [5]", "value": 106.57, "unit": "%"}, {"measurement": "inhibition", "setting": "[6]", "value": "Active"}, {"measurement": "inhibition", "setting": "[7]", "value": "Active"}, {"measurement": "Activity_index", "setting": "BT-245 [8]", "value": 109.66, "unit": "%"}, {"measurement": "Activity_index", "setting": "BT-245 [9]", "value": 96, "unit": "%"}, {"measurement": "Activity_index", "setting": "BT-245 [10]", "value": 27.95, "unit": "%"}, {"measurement": "inhibition", "setting": "[11]", "value": "Active"}, {"measurement": "Activity_index", "setting": "BT-245 [12]", "value": 108.08, "unit": "%"}, {"measurement": "inhibition", "setting": "[13]", "value": "Active"}, {"measurement": "Activity_index", "setting": "BT-245 [14]", "value": 93.39, "unit": "%"}, {"measurement": "Activity_index", "setting": "BT-245 [15]", "value": 25.18, "unit": "%"}, {"measurement": "Activity_index", "setting": "BT-245 [16]", "value": 73.66, "unit": "%"}, {"measurement": "Activity_index", "setting": "BT-245 [17]", "value": 106.11, "unit": "%"}, {"measurement": "Activity_index", "setting": "BT-245 [18]", "value": 112.32, "unit": "%"}, {"measurement": "Activity_index", "setting": "BT-245 [19]", "value": 85.7, "unit": "%"}, {"measurement": "Activity_index", "setting": "BT-245 [20]", "value": 63.65, "unit": "%"}, {"measurement": "Activity_index", "setting": "BT-245 [21]", "value": 50.02, "unit": "%"}]}, {"smiles": "CCCc1cc(C)[nH]c(=O)c1CNC(=O)c1cc(-c2ccnc(N3CCN(C)CC3)c2)cc2c1cnn2C(C)C", "values": [{"measurement": "Activity", "setting": "BT-245 [22]", "value": "Active"}, {"measurement": "Activity", "setting": "BT-245 [23]", "value": "Active"}]}]}
